Results taken from ChEMBL document CHEMBL5046283, “Design, Synthesis, and Biological Evaluation of the First Inhibitors of Oncogenic CHD1L” (J Med Chem, 2022).
Active and inactive are the calls of the source. No cut-off for these calls is given here.

How the values were obtained:
[1] = test system: SW-620; experiment: Cytotoxicity against human SW-620 M-phenotype tumor organoid assessed as reduction in cell viability incubated for 72 hrs by CellTiter Glo assay; assay type: functional, cell-based; conditions: SW-620, 72 h
Method in brief: (§1)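 Isolated M-Phenotype cells plated at 2,000 cells/well in ultra-low-attachment round-bottom wells, centrifuged to aggregate, then given 2% Matrigel final. Grown 72 h at 37 °C/5% CO2 to form organoids, then dosed for 72 h. CellTiter Glo 3D added 1:1, shaken 45 min at room temperature, luminescence read. Normalised to 0.5% DMSO vehicle; triplicate experiments, technical n = 3.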

[2] = Induction of mesenchymal-epithelial transition in human SW-620 M-phenotype tumor organoid assessed as downregulation of vimentin expression by fluorescence analysis; assay type: functional, cell-based
Method in brief: (§2)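 M-Phenotype organoids carry a dual reporter (VimPro-GFP, EcadPro-RFP). Dose-response over a 72 h treatment; vimentin promoter activity read as GFP fluorescence by 3D high-content imaging and normalised. Duplicate experiments.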

[3] = test system: HCT-116; experiment: Cytotoxicity against human HCT-116 M-phenotype tumor organoid assessed as reduction in cell viability incubated for 72 hrs by CellTiter Glo assay; assay type: functional, cell-based; conditions: HCT-116, 72 h; method in brief: as §1
[4] = Inhibition of CHD1L-mediated TCF transcription in human HCT-116 M-phenotype cells incubated for 24 hrs by TOPflash luciferase reporter assay; assay type: cell-based; conditions: HCT-116, 24 h
Method in brief: (§3)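 M-Phenotype cells seeded at 20,000 (SW620) or 10,000 (HCT116) cells/well and transiently transfected with TOPflash for 72 h. Treated for 24 h. Luminescence read with One-Glo after PBS wash, normalised to total protein by BCA on a parallel plate.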

[5] = test system: HCT-116; experiment: Inhibition of cell stemness in human HCT-116 M-phenotype cells assessed as reduction in colony formation; assay type: functional, cell-based
Method in brief: (§4)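 M-Phenotype cells plated at 200 (SW620) or 75 (HCT116) cells/well and treated continuously. Medium and drug replenished every three days over 7–10 days of growth. Colonies imaged by high-content imaging and counted. Duplicate experiments with triplicate technical replicates.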

[6] = Inhibition of CHD1L-mediated TCF transcription in human SW-620 M-phenotype cells incubated for 24 hrs by TOPflash luciferase reporter assay; assay type: cell-based; conditions: SW-620, 24 h; method in brief: as §3
[7] = test system: SW-620; experiment: Inhibition of cell stemness in human SW-620 M-phenotype cells assessed as reduction in colony formation; assay type: functional, cell-based; method in brief: as §4
[8] = Inhibition of recombinant catalytic CHD1L (unknown origin) preincubated for 10 mins followed by ATP addition measured after 1 hr by plate reader analysis; design: species or system Homo sapiens
Method in brief: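 800 nM catalytic CHD1L and 200 nM mononucleosome preincubated with inhibitor for 10 min at 37 °C in 50 mM Tris pH 7.5, 50 mM NaCl, 5 mM MgCl2, 2 mM DTT, 5% glycerol. Reaction started with 10 μM ATP, 1 h at 37 °C. Phosphate sensor added (500 nM), fluorescence read at ex 430/em 450. No-enzyme background; normalised to DMSO; triplicate.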

[9] = Cytotoxicty against CRC102 patient-derived tumor organoid assessed as reduction in cell viability incubated for 72 hrs by CellTiter Glo assay; assay type: functional, tissue-based; conditions: Homo sapiens, Colon cancer organoid
Method in brief: (§5)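 Patient cells washed with PBS, digested with TrypLE and passed through a 100 μm strainer. Seeded at 5,000 cells/well with 2% Matrigel and left 72 h to self-assemble as organoids, then dosed for 72 h. CellTiter Glo 3D added 1:1, 45 min at room temperature with shaking, luminescence read. Normalised to 0.5% DMSO; triplicate experiments, technical n = 3.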

[10] = Cytotoxicty against CRC042 patient-derived tumor organoids assessed as reduction in cell viability incubated for 72 hrs by CellTiter Glo assay; assay type: functional; conditions: Homo sapiens, Neoplasm; method in brief: as §5
[11] = Induction of mesenchymal-epithelial transition in human HCT-116 M-phenotype tumor organoid assessed as downregulation of vimentin expression by fluorescence analysis; assay type: functional, cell-based; method in brief: as §2
[12] = Toxicity in athymic nude mouse xenografted with human SW-620 cells assessed as change in body weight at 75 to 125 mg/kg, po measured after 28 days; assay type: organism-based; conditions: in vivo, dose 75-125 mg/kg, time 28 day
Method in brief: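 Female athymic nude mice (8 weeks old) bearing subcutaneous SW620 EMT dual-reporter M-Phenotype flank xenografts. Dosed by oral gavage at 75 or 125 mg/kg, or vehicle (10% DMSO, 90% PEG 400), once daily, 5 days/week, for 28–31 days. Body weight recorded twice weekly.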

[13] = test system: SW-620; experiment: Antitumor activity against human SW-620 cells xenografted in athymic nude mouse assessed as decrease in tumor volume at 75 to 125 mg/kg, po measured after 20 to 28 days by caliper method; assay type: functional, organism-based; conditions: dose 75-125 mg/kg, time 20-28 day
Method in brief: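 SW620 EMT dual-reporter M-Phenotype cells, 2 × 10^6 cells/100 μL in 1:1 Matrigel:RPMI 1640, injected subcutaneously into each flank of female athymic nude mice (8 weeks old). Randomised at day 5 to vehicle (10% DMSO, 90% PEG 400), 75 or 125 mg/kg. Oral gavage once daily, 5 days/week, for 28–31 days. Caliper tumour volume twice weekly by 4/3*[…]*(L/2)*(W/2)*(H/2).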

[14] = test system: SW-620; experiment: Cytotoxicity against human SW-620 tumor organoid assessed as reduction in cell viability incubated for 72 hrs by CellTiter Glo assay; assay type: functional, cell-based; conditions: SW-620, 72 h

SMILES | IC50 [2] [µM] | IC50 [4] [µM] | IC50 [5] [µM] | IC50 [6] [µM] | IC50 [7] [µM] | IC50 [8] [µM] | IC50 [11] [µM] | IC50 [1] [µM] | IC50 [3] [µM] | IC50 [9] [µM] | IC50 [10] [µM] | Activity [12] | Activity [13] | IC50 [14] [µM]
Cc1cc(Nc2ccc(NC(=O)Cc3cc(Br)cs3)cc2)nc(N2CCCC2)n1 | 3.3 | 8.7 | 0.8 | 12 | 1.6 | 3.3 | 5 | 2.6 | 4.3 | 8.3 | 4.2 | Non-Toxic | Active | 2.6
Cc1cc(Nc2ccc(NC(=O)Cc3c(C)[nH]c4ccccc34)cc2)nc(N2CCCC2)n1 | 1.7 | 6.9 | 0.9 | 6.4 | 1.6 | 16 | 2.7 | 2.3 | 2.2 | 11 | 4 | – | – | 1.6
Cc1cc(Nc2ccc(NC(=O)Cc3cccc4ccccc34)cc2)nc(N2CCCC2)n1 | 1.8 | 5.5 | 0.5 | 2.2 | 0.7 | 2.9 | 2.6 | – | 2.3 | 5.3 | 3.1 | – | – | –
Cc1cc(Nc2ccc(NC(=O)Cc3cccs3)cc2)nc(N2CCCC2)n1 | 10 | 38 | 3.2 | 43 | – | 4 | 13 | 8.7 | 9.4 | 21 | 16 | – | – | 4.6

Now from value to compound, other results behind:

IC50 [2] [µM] | IC50 [4] [µM] | IC50 [5] [µM] | IC50 [6] [µM] | IC50 [7] [µM] | IC50 [8] [µM] | IC50 [11] [µM] | SMILES | IC50 [1] [µM] | IC50 [3] [µM] | IC50 [9] [µM] | IC50 [10] [µM] | Activity [12] | Activity [13] | IC50 [14] [µM]
1.5 | 6.9 | 0.9 | 11 | 1.1 | 3.3 | 1.9 | Cc1cc(Nc2ccc(NC(=O)Cc3c[nH]c4ccccc34)cc2)nc(N2CCCC2)n1 | 1.1 | 1.4 | 9 | 6.2 | – | – | –
1.3 | 4.9 | 0.2 | 4.9 | 0.3 | 12 | 2.6 | Cc1cc(Nc2ccc(NC(=O)Cc3cc(Cl)nc4ccccc34)cc2)nc(N2CCCC2)n1 | 1.3 | 2.2 | 3.5 | 3.1 | – | – | 2.4
1.8 | 4.2 | 0.4 | 9.6 | 0.5 | 12 | 2.5 | Cc1cc(Nc2ccc(NC(=O)Cc3c[nH]c4cc(Cl)ccc34)cc2)nc(N2CCCC2)n1 | 2 | 2.3 | 8.2 | 3.4 | – | – | 1.4
